Test results reported in ChEMBL document CHEMBL1123266, “Antibacterial activity of phosphono dipeptides related to alafosfalin” (J Med Chem, 1986).
Converted amounts (≈) assume the structure as drawn.

Assays:
[1] = test system: Enterococcus faecalis; experiment: Concentration (IC50) to inhibit the growth of Streptococcus faecalis.; assay type: functional, organism-based
Procedure, shortened: (§1)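 Broth dilution in a defined liquid peptide medium lacking antagonists of small peptide mimetics. Inocula were overnight cultures grown in this medium at 37 °C and diluted to about 4 × 10^6 cfu/mL. Compound was tested as a doubling dilution series, final 0.065–512 μg/mL, incubated overnight at 37 °C. Turbidity was read, and IC50 is the concentration reducing 24-h growth to 50% of control.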

[2] = test system: Staphylococcus aureus; experiment: Minimum inhibitory concentration (MIC) to control the growth of Staphylococcus aureus strain PCM 2054.; assay type: functional
Procedure, shortened: (§2)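 Doubling dilutions of compound were made in a defined liquid peptide medium free of peptide-mimetic antagonists, final 0.065–512 μg/mL. The inoculum was an overnight 37 °C culture diluted to about 4 × 10^6 cfu/mL, incubated overnight at 37 °C. Non-turbid samples were subcultured (0.1 mL) onto solid peptide-medium agar and incubated overnight at 37 °C to assign MIC.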

[3] = test system: Escherichia coli; experiment: Minimum inhibitory concentration (MIC) to control the growth of Escherichia coli strain PCM 2057; assay type: functional; procedure, shortened: as §2
[4] = test system: Escherichia coli; experiment: Concentration (IC50) to inhibit the growth of Escherichia coli.; assay type: functional, organism-based; procedure, shortened: as §1
[5] = test system: Serratia marcescens; experiment: Concentration (IC50) to inhibit the growth of Serratia marcescens.; assay type: functional, organism-based; procedure, shortened: as §1
[6] = test system: Klebsiella aerogenes; experiment: Minimum inhibitory concentration (MIC) to control the growth of Klebsiella aerogenes strain PCM 2063; assay type: functional; procedure, shortened: as §2
[7] = test system: Enterococcus faecalis; experiment: Minimum inhibitory concentration (MIC) to control the growth of Streptococcus faecalis strain PCM 896; assay type: functional; procedure, shortened: as §2
[8] = test system: Staphylococcus aureus; experiment: Concentration (IC50) to inhibit the growth of Staphylococcus aureus.; assay type: functional, organism-based; procedure, shortened: as §1
[9] = test system: Bacillus subtilis; experiment: Concentration (IC50) to inhibit the growth of Bacillus subtilis; assay type: functional, organism-based; procedure, shortened: as §1
[10] = test system: Serratia marcescens; experiment: Compound was evaluated for its minimum inhibitory concentration (MIC) to control the growth of Serratia marcescens strain PCM 549.; assay type: functional; procedure, shortened: as §2
[11] = test system: Klebsiella aerogenes; experiment: Concentration (IC50) to inhibit the growth of Klebsiella aerogenes.; assay type: functional, organism-based; procedure, shortened: as §1
[12] = test system: Bacillus subtilis; experiment: Minimum inhibitory concentration (MIC) to control the growth of Bacillus subtilis strain PCM 1949.; assay type: functional; procedure, shortened: as §2
[13] = test system: Bacillus subtilis; experiment: Compound was evaluated for its minimum inhibitory concentration (MIC) to control the growth of Bacillus subtilis strain PCM 1949.; assay type: functional; procedure, shortened: as §2
[14] = test system: Staphylococcus aureus; experiment: Compound was evaluated for its minimum inhibitory concentration (MIC) to control the growth of Staphylococcus aureus strain PCM 2054.; assay type: functional; procedure, shortened: as §2
[15] = test system: Staphylococcus aureus; experiment: Compound was evaluated for its concentration (IC50) to inhibit the growth of Staphylococcus aureus.; assay type: functional, organism-based; procedure, shortened: as §1
[16] = test system: Serratia marcescens; experiment: Minimum inhibitory concentration (MIC) to control the growth of Serratia marcescens strain PCM 549.; assay type: functional; procedure, shortened: as §2
[17] = test system: Escherichia coli; experiment: Compound was evaluated for its minimum inhibitory concentration (MIC) to control the growth of Escherichia coli strain PCM 2057.; assay type: functional; procedure, shortened: as §2
[18] = test system: Serratia marcescens; experiment: Compound was evaluated for its concentration (IC50) to inhibit the growth of Serratia marcescens.; assay type: functional, organism-based; procedure, shortened: as §1

Row | SMILES | IC50 [1] [µg/mL] | MIC [2] [µg/mL] | MIC [3] [µg/mL] | IC50 [4] [µg/mL] | IC50 [5] [µg/mL] | MIC [6] [µg/mL] | MIC [7] [µg/mL] | IC50 [8] [µg/mL] | IC50 [9] [µg/mL] | MIC [10] [µg/mL] | IC50 [11] [µg/mL] | MIC [12] [µg/mL] | MIC [13] [µg/mL] | MIC [14] [µg/mL] | IC50 [15] [µg/mL] | MIC [16] [µg/mL] | MIC [17] [µg/mL] | IC50 [18] [µg/mL]
1 | CC(C)CC(N)C(=O)NC(C1CC1)P(=O)(O)O (configuration not stated) | > 512 | 128 (≈ 484 µM) | > 512 | > 512 | > 512 | > 512 | > 512 | 83 (≈ 314 µM) | > 512 | > 512 | > 512 | > 512 |  |  |  |  |  | 
2 | CC(N)C(=O)NC(Cc1ccccc1)P(=O)(O)O (configuration not stated) | > 512 |  | > 512 | > 512 | 14 (≈ 51.4 µM) | > 512 | > 512 |  | 6.8 (≈ 25 µM) | > 512 | > 512 |  | > 512 | > 512 | 333 (≈ 1220 µM) |  |  | 
3 | CC(N)C(=O)NC(C1CC1)P(=O)(O)O (configuration not stated) | > 512 | > 512 | > 512 | > 512 | > 512 | > 512 | > 512 | > 512 | > 512 |  | > 512 | > 512 |  |  |  | > 512 |  | 
4 | CC(N)C(=O)NC(C1CCC1)P(=O)(O)O (configuration not stated) | > 512 | > 512 | > 512 | > 512 | > 512 | > 512 | > 512 | > 512 | > 512 |  | > 512 | > 512 |  |  |  | > 512 |  | 
5 | CC(C)CC(N)C(=O)N1CCCC1P(=O)(O)O (configuration not stated) | 42 (≈ 159 µM) | 64 (≈ 242 µM) | 128 (≈ 484 µM) | 70 (≈ 265 µM) | 83 (≈ 314 µM) | 256 (≈ 969 µM) | > 512 | 35 (≈ 132 µM) | > 512 |  | 154 (≈ 583 µM) | > 512 |  |  |  | 512 (≈ 1940 µM) |  | 
6 | CC(C)CC(N)C(=O)NC(C)P(=O)(O)O (configuration not stated) | 2 (≈ 8.4 µM) | 32 (≈ 134 µM) | 8 (≈ 33.6 µM) | 0.09 (≈ 0.378 µM) | 0.1 (≈ 0.42 µM) | > 512 | > 512 | 8 (≈ 33.6 µM) | 4 (≈ 16.8 µM) |  | 1.6 (≈ 6.72 µM) | 16 (≈ 67.2 µM) |  |  |  | 0.5 (≈ 2.1 µM) |  | 
7 | CC(C)CC(N)C(=O)NC(C(C)C)P(=O)(O)O (configuration not stated) | 410 (≈ 1540 µM) | > 512 | > 512 | 282 (≈ 1060 µM) | > 512 | > 512 | > 512 | 32 (≈ 120 µM) | 179 (≈ 672 µM) |  | 0.065 (≈ 0.244 µM) | 512 (≈ 1920 µM) |  |  |  | > 512 |  | 
8 | CC(N)C(=O)NC(C1CCCCC1)P(=O)(O)O (configuration not stated) | > 512 | > 512 | > 512 | > 512 | > 512 | > 512 | > 512 | 256 (≈ 969 µM) | > 512 |  | > 512 | > 512 |  |  |  | > 512 |  | 
9 | CC(N)C(=O)NC(C)P(=O)(O)O (configuration not stated) | 30 (≈ 153 µM) | > 512 |  | 0.22 (≈ 1.12 µM) | 0.6 (≈ 3.06 µM) | > 512 | > 512 | 58 (≈ 296 µM) | 512 (≈ 2610 µM) |  | 64 (≈ 326 µM) | > 512 |  |  |  | 64 (≈ 326 µM) | 8 (≈ 40.8 µM) | 
10 | CC(N)C(=O)NC1(P(=O)(O)O)CCCCC1 (configuration not stated) | > 512 | > 512 | > 512 | > 512 | > 512 | > 512 | > 512 | > 512 | > 512 |  | > 512 | > 512 |  |  |  | > 512 |  | 
11 | CC(C)CC(N)C(=O)NC(C1CCC1)P(=O)(O)O (configuration not stated) | 230 (≈ 826 µM) | > 512 | > 512 | > 512 |  | > 512 | > 512 | > 512 | > 512 |  | > 512 | > 512 |  |  |  | > 512 |  | > 512
